The record followed here is ChEMBL document CHEMBL1130340, “Semisynthetic derivatives of purpuromycin as potential topical agents for vaginal infections” (1997).

Structures are written as SMILES. Values after ≈ are worked out from the molar mass of the structure shown. A value given as a limit tells only on which side of the number the result lay.

Holding throughout (type): functional
Test [1] has as its system Staphylococcus epidermidis. In words: In vitro antimicrobial activity against Staphylococcus epidermidis ATCC 12228. The gist of the method: (§1)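 Broth microdilution MIC in Oxoid Iso-Sensitest broth; inoculum about 10^4 cfu/mL; 37 °C for 20–24 h.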
Test [2] relates to Staphylococcus aureus. In words: In vitro antimicrobial activity against Staphylococcus aureus L1 65 30% bovine serum. The gist of the method: (§2)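 Broth microdilution MIC against S. aureus L165 in Iso-Sensitest broth, 37 °C, 20–24 h.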
Test [3] relates to Staphylococcus aureus. Put plainly: In viro antimicrobial activity against Staphylococcus aureus L165 10 x e+6 cfu/ml. The essentials:
as §2

Test [4] has as its system Bacteroides fragilis. In words: In vitro antimicrobial activity against Bacteroides fragilis ATCC 25285. The gist of the method:
(§3)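 Anaerobe MIC by broth microdilution in Wilkins-Chalgren broth; inoculum 5 × 10^5 cfu/mL; 37 °C.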

In test [5] the test system is Streptococcus pneumoniae. Put plainly: In vitro antimicrobial activity against Streptococcus pneumoniae L44. The essentials: (§4)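 Streptococci: broth microdilution MIC in Todd Hewitt broth; inoculum about 10^4 cfu/mL; 37 °C, 20–24 h.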
The test system of test [6] is Pseudomonas aeruginosa. Put plainly: In vitro antimicrobial activity against Pseudomonas aeruginosa ATCC 10145. The gist of the method: as §1
The subject of test [7] is Staphylococcus haemolyticus. In words: In vitro antimicrobial activity against Staphylococcus haemolyticus L602. The gist of the method:
as §1

Test [8] concerns Proteus vulgaris. Put plainly: In vitro antimicrobial activity against Proteus vulgaris ATCC881. The gist of the method: as §1
Test [9] relates to Cutibacterium acnes. In words: In vitro antimicrobial activity against Propionibacterium acnes ATCC 6919. The gist of the method:
as §3

Test [10] has as its system Enterococcus faecalis. Put plainly: In vitro antimicrobial activity against Enterococcus faecalis ATCC 7080. The essentials:
as §1

Test [11] relates to Streptococcus pyogenes. In words: In vitro antimicrobial activity against Streptococcus pyogenes L49. The gist of the method: as §4
The test system of test [12] is Candida albicans. Put plainly: Candida albicans L145. The gist of the method: (§5)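 Candida: broth microdilution MIC in phosphate-buffered Yeast Nitrogen Base broth with glucose (1% w/v) and L-asparagine (0.15% w/v); inoculum about 10^4 cfu/mL; 37 °C, 20–24 h.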
Test [13] has as its system Neisseria gonorrhoeae. In words: In vitro antimicrobial activity against Neisseria gonorrhoeae L997. The gist of the method: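 Broth microdilution MIC in GC Base broth plus 1% (v/v) IsoVitaleX; inoculum about 10^4 cfu/mL; 37 °C.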
Test [14] relates to Staphylococcus aureus. Put plainly: In vitro antimicrobial activity against Staphylococcus aureus L165. The gist of the method: as §1
Test [15] deals with Haemophilus influenzae. Put plainly: In vitro antimicrobial activity against Haemophilus influenza ATCC 19418. The gist of the method: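 Broth microdilution MIC in Brain Heart Infusion broth plus 1% (v/v) supplement C; inoculum about 10^4 cfu/mL; 37 °C.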
Test [16] concerns Escherichia coli. In words: In vitro antimicrobial activity against Escherichia coli L47. The essentials:
as §1

For test [17], the system named is Gardnerella vaginalis. Put plainly: In vitro antimicrobial activity against Gardnerella vaginalis (MIC90). The gist of the method:
(§6)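 Agar dilution MIC in Casman medium with 5% (v/v) whole and 0.15% (v/v) lysed rabbit blood; inoculum about 10^5 cfu; 48 h at 37 °C under N2-CO2-H2 (80:10:10).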

For test [18], the system named is Candida albicans. In words: In vitro antimicrobial activity against Candida albicans L145. The essentials:
as §5

The subject of test [19] is Candida. In words: Minimum inhibition concentration for 50% inhibition against Candida species. The gist of the method:
as §5

Test [20] concerns Candida. In words: Minimum inhibition concentration for 90% inhibition against Candida species. The gist of the method: as §5
In test [21] the test system is Candida tropicalis. In words: In vitro antimicrobial activity against Candida tropicalis. The gist of the method:
as §5

The test system of test [22] is Nakaseomyces glabratus. In words: In vitro antimicrobial activity against Candida glabrata (1). The gist of the method:
as §5

Test [23] has as its system Gardnerella vaginalis. Put plainly: In vitro antimicrobial activity against Gardnerella vaginalis (MIC50). The essentials: as §6
In test [24] the test system is Candida albicans. In words: In vitro antimicrobial activity against Candida albicans (24). The gist of the method:
as §5

The test system of test [25] is Trichomonas vaginalis. Put plainly: Antimicrobial activity against Trichomonas vaginalis. The gist of the method: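 Broth microdilution in Trichomonas Culture Medium Base plus 10% horse serum; about 10^5 cells/mL; 48 h at 37 °C under N2-CO2-H2; MIC read by microscopy for viable (motile) protozoa.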

As for `COC(=O)c1cc2cc3c(c(O)c2c(=O)o1)OC1(CC2=C(O1)C(=O)c1c(O)c(NCCO)cc(O)c1C2=O)CC3O` (stereo not given), the MIC is 0.06 µg/mL (≈ 0.106 µM) in test [1]; 1 µg/mL (≈ 1.76 µM) in test [2]; 0.13 µg/mL (≈ 0.229 µM) in test [3]; 0.13 µg/mL (≈ 0.229 µM) in test [4]; 0.016 µg/mL (≈ 0.0282 µM) in test [5]; over 128 µg/mL in [6]. In addition, the MIC in test [7] is 0.13 µg/mL (≈ 0.229 µM); in test [8], over 128 µg/mL; in test [9], 0.004 µg/mL (≈ 0.00705 µM); in [10], 0.06 µg/mL (≈ 0.106 µM); in test [11], 0.03 µg/mL (≈ 0.0529 µM); in test [12] it was over 128 µg/mL. In addition, the MIC in test [13] is 0.03 µg/mL (≈ 0.0529 µM); in test [14] it was 0.06 µg/mL (≈ 0.106 µM); in test [15], 0.06 µg/mL (≈ 0.106 µM); in [16], over 128 µg/mL.

In the case of `COC(=O)c1cc2cc3c(c(O)c2c(=O)o1)OC1(CC2=C(O1)C(=O)c1c(O)c(N)cc(O)c1C2=O)CC3O` (stereo not given), the MIC in test [1] came to 0.03 µg/mL (≈ 0.0573 µM); in test [2], 1 µg/mL (≈ 1.91 µM); in [18], 32 µg/mL (≈ 61.1 µM); in [3], 0.06 µg/mL (≈ 0.115 µM); in test [21], 128 µg/mL (≈ 245 µM); in test [4] it was 0.06 µg/mL (≈ 0.115 µM). Also, the MIC was 0.016 µg/mL (≈ 0.0306 µM) in [5]; 32 µg/mL (≈ 61.1 µM) in test [22]; over 128 µg/mL in test [6]; 0.06 µg/mL (≈ 0.115 µM) in [7]; 2 µg/mL (≈ 3.82 µM) in test [24]; over 128 µg/mL in test [8]. For the same compound, the MIC in [9] was 0.008 µg/mL (≈ 0.0153 µM); in test [10], 0.06 µg/mL (≈ 0.115 µM); in test [11], 0.03 µg/mL (≈ 0.0573 µM); in test [25], 0.5 µg/mL (≈ 0.955 µM); in test [13] it was 0.03 µg/mL (≈ 0.0573 µM); in [14], 0.03 µg/mL (≈ 0.0573 µM). In addition, the MIC is 0.06 µg/mL (≈ 0.115 µM) in test [15] and over 128 µg/mL in [16]. Also, the MIC90 (as a rule, the lowest concentration that inhibits either 90% of growth or 90% of the strains tested, depending on the study) in [17] worked out at 0.06 µg/mL (≈ 0.115 µM); in [20] it was 128 µg/mL (≈ 245 µM). The figures for the MIC50 in [19] and in test [23] were 64 µg/mL (≈ 122 µM) and 0.06 µg/mL (≈ 0.115 µM), respectively.
